Source: ChEMBL document CHEMBL4257575, “Discovery of Novel Flavonoid Dimers To Reverse Multidrug Resistance Protein 1 (MRP1, ABCC1) Mediated Drug Resistance in Cancers Using a High Throughput Platform with "Click Chemistry"” (J Med Chem, 2018)

Key:
Format in all cases: cell-based
[1] = target: T1, Multidrug resistance-associated protein 1 (Homo sapiens, UniProt P33527); test: Inhibition of MRP1 in human 2008/MRP1 cells assessed as potentiation of doxorubicin-induced cytotoxicity by measuring cell survival at 1 uM after 5 days by MTS assay relative to control; details: 120 h
T1 sequence (P33527 whole entry): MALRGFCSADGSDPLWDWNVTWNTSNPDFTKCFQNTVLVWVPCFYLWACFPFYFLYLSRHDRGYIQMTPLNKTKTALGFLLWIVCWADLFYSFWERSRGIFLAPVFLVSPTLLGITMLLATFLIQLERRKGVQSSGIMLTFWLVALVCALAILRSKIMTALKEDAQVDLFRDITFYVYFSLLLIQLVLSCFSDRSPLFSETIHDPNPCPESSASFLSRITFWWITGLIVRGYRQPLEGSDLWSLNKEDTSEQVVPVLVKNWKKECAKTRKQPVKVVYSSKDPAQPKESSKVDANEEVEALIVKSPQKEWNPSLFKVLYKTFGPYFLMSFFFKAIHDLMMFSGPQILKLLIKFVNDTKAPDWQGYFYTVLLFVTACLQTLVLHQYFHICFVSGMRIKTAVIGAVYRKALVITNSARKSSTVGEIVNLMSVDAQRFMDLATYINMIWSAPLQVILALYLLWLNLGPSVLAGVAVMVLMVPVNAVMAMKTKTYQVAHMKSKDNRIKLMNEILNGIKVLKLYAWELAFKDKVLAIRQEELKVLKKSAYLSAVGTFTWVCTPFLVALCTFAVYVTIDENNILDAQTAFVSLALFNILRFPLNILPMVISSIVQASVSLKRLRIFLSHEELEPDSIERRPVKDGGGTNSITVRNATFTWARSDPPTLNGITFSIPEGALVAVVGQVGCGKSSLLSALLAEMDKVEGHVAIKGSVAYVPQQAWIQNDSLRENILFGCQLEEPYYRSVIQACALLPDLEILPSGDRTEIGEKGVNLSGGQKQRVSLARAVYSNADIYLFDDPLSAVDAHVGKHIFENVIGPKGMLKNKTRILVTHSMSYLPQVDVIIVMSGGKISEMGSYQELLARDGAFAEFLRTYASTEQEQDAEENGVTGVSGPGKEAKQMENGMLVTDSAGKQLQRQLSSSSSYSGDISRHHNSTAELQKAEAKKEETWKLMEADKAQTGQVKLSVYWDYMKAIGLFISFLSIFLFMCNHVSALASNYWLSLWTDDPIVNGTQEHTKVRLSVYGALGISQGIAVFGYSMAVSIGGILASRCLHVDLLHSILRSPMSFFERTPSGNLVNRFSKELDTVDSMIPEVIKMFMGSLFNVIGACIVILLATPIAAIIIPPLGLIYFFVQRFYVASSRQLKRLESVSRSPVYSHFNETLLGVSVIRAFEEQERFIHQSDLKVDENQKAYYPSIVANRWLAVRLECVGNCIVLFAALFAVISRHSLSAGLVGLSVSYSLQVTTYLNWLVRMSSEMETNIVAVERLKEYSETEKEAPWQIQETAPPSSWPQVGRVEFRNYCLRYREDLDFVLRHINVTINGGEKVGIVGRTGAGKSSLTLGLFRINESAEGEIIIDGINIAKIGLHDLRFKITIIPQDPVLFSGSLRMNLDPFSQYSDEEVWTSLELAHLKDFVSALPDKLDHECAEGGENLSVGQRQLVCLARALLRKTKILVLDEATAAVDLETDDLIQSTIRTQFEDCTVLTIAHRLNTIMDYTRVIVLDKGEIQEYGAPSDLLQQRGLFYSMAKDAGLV
Summary of the method: (§1)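 2008/MRP1 cells (retroviral human MRP1 transfectant; RPMI 1640, 10% FBS) at 4,000 per well, with 100 nM doxorubicin plus crude, unpurified click products in DMSO: 2 µM in the primary screen, 1 µM in the secondary. Incubated 5 days at 37 °C. MTS/PMS added for 2 h at 37 °C, absorbance read at 490 nm. % survival is relative to wells without DOX or product. Run in triplicate, at least three experiments.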

[2] = target: T1, Multidrug resistance-associated protein 1; test: Inhibition of MRP1 in human 2008/MRP1 cells assessed as potentiation of doxorubicin-induced cytotoxicity by measuring cell survival at 2 uM after 5 days by MTS assay relative to control; details: 120 h; summary of the method: as §1
[3] = Cytotoxicity against human 2008/MRP1 cells assessed as cell survival at 2 uM after 5 days by MTS assay relative to control; details: read-out: Survival
[4] = system: L929; test: Cytotoxicity against mouse L929 cells assessed as reduction in cell survival after 5 days by MTS assay; details: L929, 120 h
[5] = organism: Homo sapiens; test: Inhibition of P-gp in human LCC6MDR cells assessed as potentiation of paclitaxel-induced cytotoxicity by measuring fold reduction in paclitaxel IC50 at 1 uM after 5 days by MTS assay relative to paclitaxel alone

| Structure (SMILES) | Survival [1] | Survival [2] | viability at 120 h, 2 µM [3] | IC50 [4] | Ratio IC50 [5] |
| --- | --- | --- | --- | --- | --- |
| O=C(/C=C/c1ccc(OCCCCc2cn(CCOCCOc3ccc(-c4cc(=O)c5ccccc5o4)cc3)nn2)cc1)c1ccc(F)cc1O | 66% | 42% | 90% | – | – |
| O=c1cc(-c2ccccc2)oc2cc(OCCN(Cc3ccccc3)Cc3cn(CCOCCOc4ccc(-c5oc6ccccc6c(=O)c5OCc5ccccc5)cc4)nn3)ccc12 | 53% | 49% | 82% | – | – |
| O=c1cc(-c2ccc(OCCCc3cn(CCOCCOc4cccc(-c5oc6ccccc6c(=O)c5OCc5ccccc5)c4)nn3)cc2)oc2cc(F)ccc12 | 55% | 45% | 99% | – | – |
| O=c1cc(-c2ccc(OCCCc3cn(CCOCCOCCOc4ccc(-c5cc(=O)c6cc(F)ccc6o5)cc4)nn3)cc2)oc2ccccc12 | – | 46% | 44% | – | – |
| O=c1cc(-c2ccc(OCCOCCn3cc(CCCOc4ccc(-c5cc(=O)c6ccc(F)cc6o5)cc4)nn3)cc2)oc2ccccc12 | 29% | 21% | 91% | > 100 µM | 63.5 |
| O=c1cc(-c2ccccc2)oc2cc(OCCOCCn3cc(CN(CCOc4ccc5c(=O)cc(-c6ccccc6)oc5c4)Cc4ccccc4)nn3)ccc12 | 54% | 46% | 80% | – | – |
| Cc1ccc2oc(-c3ccc(OCCCCc4cn(CCOCCOCCOc5ccc6c(=O)cc(-c7ccccc7)oc6c5)nn4)cc3)cc(=O)c2c1 | 65% | 33% | 89% | – | – |
| O=C1c2ccccc2C(=O)N1CCc1cn(CCOCCOCCOc2ccc(-c3oc4ccccc4c(=O)c3OCc3ccccc3)cc2)nn1 | – | 34% | 16% | – | – |
| COc1cccc(COc2c(-c3ccc(OCCOCCn4cc(COCCOc5ccc6c(=O)cc(-c7ccccc7)oc6c5)nn4)cc3)oc3ccccc3c2=O)c1 | 71% | 47% | 88% | – | – |
| O=c1cc(-c2ccc(OCCOCCOCCn3cc(CN(Cc4ccccc4)Cc4cn(CCOCCOCCOc5ccc(-c6cc(=O)c7ccccc7o6)cc5)nn4)nn3)cc2)oc2ccccc12 | – | 29% | 49% | – | – |
| O=c1cc(-c2ccc(OCCCc3cn(CCOCCOc4ccc5c(=O)cc(-c6ccccc6)oc5c4)nn3)cc2)oc2ccccc12 | – | 39% | 39% | – | – |
| O=C1c2ccccc2C(=O)N1CCc1cn(CCOc2cccc3c(=O)cc(-c4ccccc4)oc23)nn1 | – | 37% | 11% | – | – |
| O=C1c2ccccc2C(=O)N1CCc1cn(CCOCCOc2ccc(-c3cc(=O)c4cc(F)ccc4o3)cc2)nn1 | – | 39% | 14% | – | – |
| Cc1ccc2oc(-c3ccc(OCCCCc4cn(CCOCCOCCOc5ccc(-c6cc(=O)c7ccccc7o6)cc5)nn4)cc3)cc(=O)c2c1 | – | 39% | 68% | – | – |
| O=c1[nH]c(-c2ccc(OCCCc3cn(CCOCCOc4ccc5c(=O)cc(-c6ccccc6)oc5c4)nn3)cc2)nc2ccccc12 | 70% | 49% | 65% | – | – |
| COc1cccc(COc2c(-c3ccc(OCCCCc4cn(CCOCCOCCOc5ccc(-c6oc7ccccc7c(=O)c6OCc6ccccc6)cc5)nn4)cc3)oc3ccccc3c2=O)c1 | – | 33% | 53% | – | – |
| CCc1ccc(O)c(C(=O)/C=C/c2ccc(OCCCCc3cn(CCOCCOc4ccc(-c5cc(=O)c6ccccc6o5)cc4)nn3)cc2)c1 | 66% | 40% | 95% | – | – |
| COc1cccc(COc2c(-c3ccc(OCCCCc4cn(CCOCCOCCOc5ccc(-c6cc(=O)c7cc(C)ccc7o6)cc5)nn4)cc3)oc3ccccc3c2=O)c1 | – | 46% | 50% | – | – |
| O=c1cc(-c2ccc(OCCCc3cn(CCOCCOc4ccc(-c5cc(=O)c6cc(F)ccc6o5)cc4)nn3)cc2)oc2ccccc12 | – | 39% | 43% | – | – |
| O=c1cc(-c2ccc(OCCOCCn3cc(CN(CCOc4ccc5c(=O)cc(-c6ccccc6)oc5c4)Cc4ccccc4)nn3)cc2)oc2ccccc12 | 29% | 26% | 97% | > 100 µM | 38.7 |
| O=c1cc(-c2ccc(OCCOCCOCCn3cc(CN(CCOc4ccc5c(=O)cc(-c6ccccc6)oc5c4)Cc4ccccc4)nn3)cc2)oc2ccccc12 | 48 to 63% | 45% | 74% | > 100 µM | 31.7 |
| O=C1c2ccccc2C(=O)N1CCc1cn(CCOCCOCCOc2ccc(-c3cc(=O)c4ccccc4o3)cc2)nn1 | – | 28% | 4% | – | – |
| Cc1ccc2oc(-c3ccc(OCCCCc4cn(CCOCCOc5ccc6c(=O)cc(-c7ccccc7)oc6c5)nn4)cc3)cc(=O)c2c1 | 46% | 34% | 93% | > 100 µM | 54.7 |

| Structure (SMILES) | Survival [1] | Survival [2] | viability at 120 h, 2 µM [3] | IC50 [4] | Ratio IC50 [5] |
| --- | --- | --- | --- | --- | --- |
| O=c1cc(-c2ccc(OCCCc3cn(CCOCCOCCOc4ccc(-c5oc6ccccc6c(=O)c5OCc5ccccc5)cc4)nn3)cc2)oc2ccccc12 | 62% | 45% | 39% | – | – |
| O=C(/C=C/c1ccc(OCCCCc2cn(CCOCCOc3ccc(-c4cc(=O)c5ccccc5o4)cc3)nn2)cc1)c1ccccc1O | 56% | 39% | 83% | – | – |
| O=C1c2ccccc2C(=O)N1CCc1cn(CCOCCOCCOc2ccc(-c3cc(=O)c4cc(F)ccc4o3)cc2)nn1 | – | 28% | 10% | – | – |
| O=C1c2ccccc2C(=O)N1CCc1cn(CCOCCOc2ccc(-c3cc(=O)c4ccccc4o3)cc2)nn1 | – | 37% | 18% | – | – |
| O=c1cc(-c2ccccc2)oc2cc(OCCCCc3cn(CCOCCOCCOc4ccc(-c5cc(=O)c6cc(F)ccc6o5)cc4)nn3)ccc12 | 59% | 47% | 92% | – | – |
| O=c1cc(-c2ccc(OCCOCCn3cc(CN(Cc4ccccc4)Cc4cn(CCOCCOc5ccc(-c6cc(=O)c7ccccc7o6)cc5)nn4)nn3)cc2)oc2ccccc12 | 79% | 49% | 92% | – | – |
| O=c1cc(-c2ccccc2)oc2cc(OCCOCCOCCn3cc(CCCOc4ccc(-c5cc(=O)c6cc(F)ccc6o5)cc4)nn3)ccc12 | – | 40% | 105% | – | – |
| COCOc1cc(OCc2ccccc2)c2c(=O)cc(-c3ccc(OCCCc4cn(CCOCCOc5ccc(-c6cc(=O)c7ccccc7o6)cc5)nn4)cc3)oc2c1 | 64% | 39% | 95% | – | – |
| O=c1cc(-c2ccc(OCCCc3cn(CCOCCOCCOc4ccc(-c5oc6ccccc6c(=O)c5OCc5ccccc5)cc4)nn3)cc2)oc2cc(F)ccc12 | 53% | 37% | 97% | – | – |
| O=c1cc(-c2ccc(OCCCc3cn(CCOCCOCCOc4ccc5c(=O)cc(-c6ccccc6)oc5c4)nn3)cc2)oc2ccccc12 | 54% | 42% | 49% | – | – |
| O=C1c2ccccc2C(=O)N1CCc1cn(CCOCCOCCOc2ccc3c(=O)cc(-c4ccccc4)oc3c2)nn1 | – | 41% | 23% | – | – |
| COc1cccc(COc2c(-c3ccc(OCCCCc4cn(CCOCCOc5ccc(-c6cc(=O)c7ccccc7o6)cc5)nn4)cc3)oc3ccccc3c2=O)c1 | – | 40% | 63% | – | – |
| O=c1cc(-c2ccccc2)oc2cc(OCCOCc3cn(CCOCCOc4ccc(-c5oc6ccccc6c(=O)c5OCc5ccccc5)cc4)nn3)ccc12 | 56% | 46% | 85% | – | – |
| CN(C)C(=O)CCSC(SCCC(=O)O)c1cccc(/C=C/c2ccc3ccc(Cl)cc3n2)c1 (stereo not given) [MK-571] | – | – | – | > 100 µM | – |
| COc1cccc(COc2c(-c3ccc(OCCCCc4cn(CCOCCOCCOc5ccc(-c6cc(=O)c7ccccc7o6)cc5)nn4)cc3)oc3ccccc3c2=O)c1 | – | 58% | – | – | – |
| Cc1ccc(C(=O)/C=C/c2ccc(OCCCCc3cn(CCOCCOc4ccc(-c5cc(=O)c6ccccc6o5)cc4)nn3)cc2)c(O)c1 | – | 57% | – | – | – |
| CCc1ccc(O)c(C(=O)/C=C/c2ccc(OCCCCc3cn(CCOc4cccc5c(=O)cc(-c6ccccc6)oc45)nn3)cc2)c1 | – | 86% | – | – | – |
| COc1cccc(COc2c(-c3ccc(OCCCCc4cn(CCOCCOc5ccc(-c6oc7ccccc7c(=O)c6OCc6ccccc6)cc5)nn4)cc3)oc3ccccc3c2=O)c1 | – | 68% | – | – | – |
| C#CCOCCOc1ccc2c(=O)cc(-c3ccccc3)oc2c1 | – | 98% | – | – | – |
| O=c1cc(-c2ccc(OCCCc3cn(CCOCCOCCOc4ccc(-c5cc(=O)c6ccccc6o5)cc4)nn3)cc2)oc2ccccc12 | – | 56% | – | – | – |
| O=c1cc(-c2ccccc2)oc2cc(OCCOCCn3cc(CN(Cc4ccccc4)Cc4cn(CCOCCOc5ccc6oc(-c7ccccc7)cc(=O)c6c5)nn4)nn3)ccc12 | – | 76% | – | – | – |
| COc1cccc(COc2c(-c3ccc(OCCOCCN=[N+]=[N-])cc3)oc3ccccc3c2=O)c1 | – | 57% | – | – | – |
| O=c1cc(-c2ccc(OCCCc3cn(CCOCCOCCOc4ccc(-c5cc(=O)c6cc(F)ccc6o5)cc4)nn3)cc2)oc2ccc(F)cc12 | – | 76% | – | – | – |
